Assay results: publication PMC6583781 (Journal of medicinal chemistry, 2019)

Tests used:
APE1 = APE1 (Homo sapiens, UniProt P27695); assay: APE1 endonuclease; assay type: biochemical
How it was run: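 Purified full-length APE1 (0.25-1.25 nM) added to 50 nM duplex substrate (6-FAM strand with tetrahydrofuran AP-site mimic annealed to a quencher strand) in 50 mM Tris, 1 mM MgCl2, 50 mM NaCl, pH 7.5. Compounds in triplicate, 10-point 1:2 dilutions from 100 μM. Fluorescence read kinetically at five 1-min intervals immediately; reaction rate compared with DMSO vehicle.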

Pa02c cells = assay: Cell cytotoxicity assay; assay type: cell-based; conditions: Homo sapiens, 48 h, read-out: PaO2c EC50
How it was run: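 Low-passage patient-derived pancreatic Pa02c cells, kept in DMEM with 10% FBS. Plated at 2000 cells/well in poly-D-lysine-treated plates and grown overnight at 37 °C, 5% CO2. Test compound in 5% FBS DMEM, 5-point 1:2 serial dilution from 100 µM, with DMSO vehicle and drug-background wells, for 48 h. Medium then refreshed and Alamar Blue added (10% final) for 4 h. Fluorescence read, background-subtracted, normalized to media alone.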

Chain of APE1 (P27695 whole entry): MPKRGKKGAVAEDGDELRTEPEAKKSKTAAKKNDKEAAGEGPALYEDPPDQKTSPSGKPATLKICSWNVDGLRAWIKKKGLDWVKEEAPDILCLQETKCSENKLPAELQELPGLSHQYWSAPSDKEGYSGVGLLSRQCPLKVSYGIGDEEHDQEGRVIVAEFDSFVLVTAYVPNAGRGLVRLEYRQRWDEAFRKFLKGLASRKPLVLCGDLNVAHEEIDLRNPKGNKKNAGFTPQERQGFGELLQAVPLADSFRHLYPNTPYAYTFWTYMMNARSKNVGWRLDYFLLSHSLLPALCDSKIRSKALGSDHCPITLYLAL

Molecule `Cc1ccc(S(=O)(=O)n2cccc2[C@@H]2NC(=O)[C@H](Cc3c[nH]c4ccccc34)NC(=O)CCNC(=O)C/C=C/[C@@H]2C)cc1` [Compound 19, (3S,13S,14R,E)-3-((1H-Indol-3-yl)methyl)-13-methyl-14-(1-tosyl-1H-pyrrol-2-yl)-1,4,8-triazacyclotetradec-11-ene-2,5,9-trione] has an IC50 (APE1) of 16.9 µM.
With `Cc1ccc(S(=O)(=O)n2cccc2[C@@H]2NC(=O)[C@H](Cc3c[nH]c4ccccc34)NC(=O)C[C@@H](CCc3ccccc3)NC(=O)C/C=C/[C@@H]2C)cc1` [Compound 21, (3S,7R,13S,14R,E)-3-((1H-Indol-3-yl)methyl)-13-methyl-7-phenethyl-14-(1-tosyl-1H-pyrrol-2-yl)-1,4,8-triazacyclotetradec-11-ene-2,5,9-trione] the EC50 (Pa02c cells) was greater than 100 µM.
Work on `Cc1ccc(S(=O)(=O)n2cccc2[C@@H]2NC(=O)[C@H](Cc3c[nH]c4ccccc34)NC(=O)C[C@H](CCc3ccccc3)NC(=O)C/C=C/[C@@H]2C)cc1` [Compound 20, (3S,7S,13S,14R,E)-3-((1H-Indol-3-yl)methyl)-13-methyl-7-phenethyl-14-(1-tosyl-1H-pyrrol-2-yl)-1,4,8-triazacyclotetradec-11-ene-2,5,9-trione] yielded an EC50 (Pa02c cells) greater than 100 µM.
